From PubChem
A selection: hits, their analogues and other compounds. The true share with any hit is near 1.3%.
TDP2 absorb: TDP2 (human) inhibition, absorbance primary screen; recombinant TDP2, T5PNP hydrolysis, p-nitrophenol absorbance 415 nm; AID 720702; inhibition, % at 12.8 µM; 370,000 compounds, 0.34% hits;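 active means inhibition above the mean of all tested compounds plus 3 SD, set per campaign, cut at about 25% in these data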
Target sequence (O95551 whole entry, looked up): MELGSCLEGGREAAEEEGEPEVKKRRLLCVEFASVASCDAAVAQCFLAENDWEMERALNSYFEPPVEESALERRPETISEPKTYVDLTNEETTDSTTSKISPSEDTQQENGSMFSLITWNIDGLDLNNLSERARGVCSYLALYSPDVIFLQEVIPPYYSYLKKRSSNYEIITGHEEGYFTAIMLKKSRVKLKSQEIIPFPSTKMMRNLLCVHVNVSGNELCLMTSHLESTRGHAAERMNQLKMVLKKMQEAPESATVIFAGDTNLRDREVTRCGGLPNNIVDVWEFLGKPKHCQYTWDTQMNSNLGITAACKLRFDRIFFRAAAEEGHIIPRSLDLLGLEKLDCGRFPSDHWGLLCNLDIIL
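System: recombinant human TDP2 / Amount: 120 nM TDP2 per well / Also added: 5 mM T5PNP chromogenic substrate / Doses: 12.8 µM single point, 1% DMSO / Incubation: 2 h at 37 °C / Detection: p-Nitrophenol epi absorbance / Evaluation: % inhibition relative to enzyme-containing and enzyme-free wells / Repeats: singlicate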
ASAP1 inh: blocks human ASAP1-stimulated Arf1 GTP hydrolysis | GDP FP detection | inhibition, % at 16.5 µM | 360,000 compounds, 0.19% hits | AID 624377; in the data active means inhibition above about 25%
LEDGF integ inh: blocks HIV-1 LEDGF/p75-dependent DNA integration; TR-FRET IN-LEDGF/p75 DNA integration, Eu/Cy5; inhibition, % at 3.7 µM; 370,000 compounds, 0.64% hits; AID 743269;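 active means inhibition above the screen-wide mean plus 3 SD, cut at about 13% in these data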;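 further: signal is the Cy5 over europium emission ratio at 671 and 618 nm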
CASP6 VEID inh: blocks human caspase-6 cleavage activity; P55212; purified caspase-6, Z-VEID-R110 cleavage fluorescence; inhibition, % at 12.5 µM; 350,000 compounds, 0.53% hits; AID 686996;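 active means mean inhibition across replicates at least about 35%, with every replicate also reaching that limit, limit read from the data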
ARFGAP1 inh: rat ARFGAP1 inhibition; Q62848; Arfgap1-stimulated ARF1 GTP hydrolysis, GDP FP detection; inhibition, % at 16.5 µM; 360,000 compounds, 0.26% hits;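 active means inhibition above a per-plate limit, mean inhibition of low control wells plus 3 SD, cut at about 25% in these data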
Target sequence (Q62848 1-136 limits assumed): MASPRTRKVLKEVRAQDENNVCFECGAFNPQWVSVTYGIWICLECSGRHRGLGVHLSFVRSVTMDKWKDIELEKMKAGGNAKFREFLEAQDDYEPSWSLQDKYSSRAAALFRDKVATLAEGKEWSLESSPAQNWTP
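System: truncated rat Arfgap1 GAP domain / Benchmarks: high control wells lacking Arfgap1, low control full reaction with DMSO / Times: compound-enzyme preincubation 20 min, reaction 120 min, detection 60 min, 25 °C / Repeats: one replicate per compound / Also added: human ARF1(Δ1-17)-GTP substrate / Measured by: Tracer-displacement fluorescence polarization with EDTA stop, 620/688 nm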
IN multimer act: counter-screen for LEDGF/p75 integration inhibitors: HIV-1 integrase multimerization activators; activation, % at 7.7 µM; 2,000 compounds, 17% hits; shares compounds with LEDGF integ inh; TR-FRET HIV-1 integrase multimerization, biochemical; AID 1053131; in the data active means activation above about 8.9%
TRFRET interf: counter-screen for LEDGF/p75 integration inhibitors: TR-FRET optical interference; AID 1053135; 2,000 tested, under 10 active; inhibition, % at 7.7 µM; shares compounds with LEDGF integ inh; TR-FRET optical interference counterscreen, HIV-1 IN multimerization;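 active means inhibition above the mean over all tested compounds plus 3 SD, which no compound reached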
LEDGF integ conf: LEDGF/p75-dependent HIV-1 integration inhibition, confirmation | shares compounds with LEDGF integ inh | inhibition, % at 3.7 µM | 2,000 compounds, 36% hits | TR-FRET LEDGF/p75-dependent HIV-1 integration, biochemical; in the data active means inhibition above about 14%
Large screens that a line does not name were inactive (follow-up assays come after a bar, where shown).

O=C(CSc1nnc(SCc2ccc(Cl)cc2)s1)N/N=C/c1c[nH]c2ccccc12	none (no result: CASP6 VEID inh)
CCCN(CC1CC1)C(=S)NC(=O)c1ccccc1C	none
CSc1ncc(C(=O)O)n1-c1ccc(F)cc1	none (no result: CASP6 VEID inh)
CSc1nc(O)c(/C=C2\C=Nc3ccccc32)[nH]1	none (no result: CASP6 VEID inh)
C[C@@H]1CN([C@@H](C)CO)C(=O)c2cc(NC(=O)Nc3ccc4c(c3)OCO4)ccc2O[C@@H](C)CCCCO[C@@H]1CN(C)Cc1ccncc1	none (no result: TDP2 absorb, ASAP1 inh, LEDGF integ inh, ARFGAP1 inh)
Cc1cc(C)n(-c2nc3ccccc3nc2NCCc2ccccc2)n1	LEDGF integ inh 21 | IN multimer act inactive | TRFRET interf inactive | LEDGF integ conf inactive
CCCNC(=O)C1(C)CCN(CCC(=O)c2ccc(Br)cc2)C1 (stereo unspecified)	LEDGF integ inh 63 | IN multimer act inactive | TRFRET interf inactive | LEDGF integ conf inactive
O=S1(=O)CCC(=Nc2ccc(Cl)cc2)c2ccsc21	none
O=C(COC(=O)c1c2c(nc3ccccc13)/C(=C\c1ccco1)CC2)NC1CCCC1	LEDGF integ inh 28, CASP6 VEID inh 43 | IN multimer act 34 | TRFRET interf inactive | LEDGF integ conf 50
CC(C)CC1NC(=O)c2ccc(Cl)cc2-n2c1nc1ccc(F)cc1c2=O (stereo unspecified)	none
Nc1ccc(N2CCN(CCCCN3C(=O)C4CCCN4C3=O)CC2)cc1 (stereo unspecified)	LEDGF integ inh 22 | IN multimer act inactive | TRFRET interf inactive | LEDGF integ conf inactive
Cc1cc(C)n2nc(-c3ccsc3-n3c(C)ccc3C)cc2n1	LEDGF integ inh 24 (no result: CASP6 VEID inh) | IN multimer act inactive | TRFRET interf inactive | LEDGF integ conf 20
NC1=NC(=O)/C(=C\c2ccco2)S1	LEDGF integ inh 62, CASP6 VEID inh 63 | IN multimer act 30 | TRFRET interf inactive | LEDGF integ conf 50
Cc1cccc(C(=O)NC(=S)Nc2ccc(N3CCOCC3)cc2)c1	LEDGF integ inh 20 | IN multimer act inactive | TRFRET interf inactive | LEDGF integ conf inactive
O=C1/C(=C\c2ccco2)SC(=S)N1C1CCS(=O)(=O)C1 (stereo unspecified)	LEDGF integ inh 40, CASP6 VEID inh 49 | IN multimer act inactive | TRFRET interf inactive | LEDGF integ conf 48
C[C@H](CO)N1C[C@H](C)[C@@H](CN(C)C(=O)Nc2ccccc2F)Oc2cc(C#CCN(C)C)ccc2S1(=O)=O	none (no result: TDP2 absorb, ASAP1 inh, LEDGF integ inh, ARFGAP1 inh)
CCc1ccccc1NC(=O)CCS(=O)(=O)c1ccc(OC)cc1	LEDGF integ inh 16 (no result: CASP6 VEID inh) | IN multimer act inactive | TRFRET interf inactive | LEDGF integ conf inactive
CCOc1ccc(N(CC(=O)NC2CCCC2)S(=O)(=O)c2c(C)[nH]c(=O)[nH]c2=O)cc1	LEDGF integ inh 51 | IN multimer act inactive | TRFRET interf inactive | LEDGF integ conf inactive
COc1ccc(-c2noc(CCC(=O)N3CCN(c4ccccc4C(F)(F)F)CC3)n2)cc1	none
O=[N+]([O-])c1ccccc1NC(=S)N/N=C/c1ccc(O)c(O)c1	LEDGF integ inh 46, CASP6 VEID inh 53 | IN multimer act 11 | TRFRET interf inactive | LEDGF integ conf 71
CC1CCCC(C)N1/N=C/c1ccc(O)c(O)c1 (stereo unspecified)	LEDGF integ inh 20 | IN multimer act 22 | TRFRET interf inactive | LEDGF integ conf 53
O=C(CCN1C(=O)/C(=C/c2ccco2)SC1=S)Nc1ccc(C(=O)O)c(O)c1	LEDGF integ inh 54, CASP6 VEID inh 74 | IN multimer act 12 | TRFRET interf inactive | LEDGF integ conf 40
O=c1[nH]c2cc3c(cc2cc1CN(Cc1nnnn1CC1CCCO1)C1CCCC1)OCO3 (stereo unspecified)	none (no result: CASP6 VEID inh)
O=C(CCCN1C(=O)/C(=C/c2ccco2)SC1=S)Nc1ccccc1C(=O)O	LEDGF integ inh 39, CASP6 VEID inh 62 | IN multimer act 9.7 | TRFRET interf inactive | LEDGF integ conf 27
Cc1cccc(OCCCN2CCOCC2)c1C	none
O=Cc1ccc(O)cc1O	none
CC1(C)N=C(N)N=C(N)N1c1ccc(OCCCOc2ccccc2)c(Cl)c1	none
Cc1nn(-c2ccc(Cl)cc2)c(=O)c2ccccc12	none
COc1ccc2c3c(ccc2c1)C(=O)/C(=C/O)CC3	LEDGF integ inh 17 | IN multimer act inactive | TRFRET interf inactive | LEDGF integ conf 27
O=C(Cn1cncn1)N/N=C/c1ccc(Cl)cc1	none (no result: CASP6 VEID inh)
CC1(C)CC(N=C2C([N+](=O)[O-])=CC=C3C2=NC2(CCCCC2)N3O)CC(C)(C)N1	LEDGF integ inh 26 | IN multimer act inactive | TRFRET interf inactive | LEDGF integ conf inactive
Cc1cc(C)n2c(Nc3ccc4c(c3)OCCO4)c(-c3ccc(C)o3)nc2n1	LEDGF integ inh 24 | IN multimer act inactive | TRFRET interf inactive | LEDGF integ conf inactive
CCOC(=O)c1nn(-c2ccccc2)c(=O)c2c(N)scc12	none (no result: CASP6 VEID inh)
COc1ccc2c(c1)Cc1sc(NC(=O)c3cccnc3)nc1-2	none
CC(C)c1ccc(NC(=O)CN(C)C2=NS(=O)(=O)c3ccccc32)cc1	none
O=C(CSc1ncccn1)Nc1ncc(C(F)(F)F)cc1Cl	LEDGF integ inh 82 | IN multimer act inactive | TRFRET interf inactive | LEDGF integ conf inactive
CC(Oc1ccccc1)C(=O)Nc1c2c(nn1-c1ccccc1)CS(=O)(=O)C2 (stereo unspecified)	none
Cc1[nH]n(-c2ccccc2)c(=O)c1C(C[N+](=O)[O-])c1ccccc1Cl (stereo unspecified)	none (no result: CASP6 VEID inh)
Cc1sc(NC(=O)CCCCC(=O)Nc2sc(C)c(C)c2C(=O)O)c(C(=O)O)c1C	none
CCN(CC)CCNC(=O)c1ccc(NC(=O)CC(NC(=O)c2ccccc2Cl)c2ccccc2)cc1 (stereo unspecified)	none
O=c1cc(Cc2nnc(SCc3ccccc3)n2-c2ccc(Cl)cc2)[nH]c(=O)[nH]1	none
COc1ccc(NC(=O)N(C)C[C@H]2Oc3ccc(NS(=O)(=O)c4ccccc4)cc3CC(=O)N([C@@H](C)CO)C[C@@H]2C)cc1	none (no result: TDP2 absorb, ASAP1 inh, LEDGF integ inh, ARFGAP1 inh)
COCCNC(=O)[C@@H]1[C@@H](CO)[C@@H]2Cn3c(cccc3=O)[C@H]1N2Cc1cc(F)ccc1F	none (no result: TDP2 absorb, ASAP1 inh, LEDGF integ inh, ARFGAP1 inh)
Clc1cccc(-c2ccc(C=Nc3ccc(N4CCOCC4)cc3)o2)c1	LEDGF integ inh 24 (no result: CASP6 VEID inh) | IN multimer act inactive | TRFRET interf inactive | LEDGF integ conf inactive
Cc1cc(C(c2ccc(O)cc2)c2cc(C)c(O)cc2C)c(C)cc1O	none
COc1ccc(-c2c(-c3cc(OC)cc(OC)c3)n(C)c3ccc(-c4ccc(OC)nc4)cc23)cc1	LEDGF integ inh 19 | IN multimer act inactive | TRFRET interf inactive | LEDGF integ conf inactive
